Tests used:
Format in all cases: cell-based
[1] = Inhibitory concentration of compound required for exhibiting cytotoxic effect on human A2780 cells
Method in brief: (§1)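 Human ovarian carcinoma A2780 cells and the drug-resistant A2780/AD10 subline were exposed to compounds for three days. Growth was read by MTT cell proliferation assay. IC50 values are means ± standard error of at least four independent experiments. Compounds were scored not active when there was no activity below 50 µM.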

[2] = Inhibitory concentration measured in term of cytotoxicity against human A2780/AD10 cells; details: A2780 ADR; method in brief: as §1
[3] = Inhibitory concentration measured in term of cytotoxicity against human A2780/AD10 cells; na = not active below 50 uM; details: a2780 adr; method in brief: as §1
[4] = Inhibitory concentration of compound required for exhibiting cytotoxic effect on human A2780 cells; na = not active below 50 uM; method in brief: as §1
[5] = Inhibitory concentration of compound required for exhibiting cytotoxic effect on human A2780 cells; no. of experiment=4
Method in brief: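 Human ovarian carcinoma A2780 cells exposed to drugs for three days. Growth was read by MTT (3-(4,5-dimethylthiazol-2-yl)-2,5-diphenyltetrazolium bromide) cell proliferation assay and IC50 determined. Values are means ± standard error of at least four independent experiments.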

| SMILES | IC50 [1] [nM] | IC50 [2] [nM] | IC50 [3] | IC50 [4] | IC50 [5] [nM] |
| --- | --- | --- | --- | --- | --- |
| C=C1CCC[C@@H]2CC=C[C@@H](C/C=C\C(=O)O[C@H](CO)C[C@@H]3O[C@H]3[C@@H](O)C1)O2 | 40000 | 44000 |  |  |  |
| C=C1CCC[C@@H]2CC=C[C@@H](C/C=C\C(=O)O[C@H]([C@@H](O)/C=C/c3csc(C)n3)C[C@@H]3O[C@H]3[C@@H](O)C1)O2 |  |  | Not Active | Not Active |  |
| C=C1CCC[C@@H]2CC=C[C@@H](C/C=C\C(=O)O[C@H]([C@@H](O)/C=C/[C@@H]3CC(C)=CCO3)C[C@@H]3O[C@H]3[C@@H](O)C1)O2 | 50 | 74 |  |  |  |
| C=C1CCC[C@@H]2CC=C[C@@H](C/C=C\C(=O)O[C@H]([C@@H](O)/C=C/C3CCCCC3)C/C=C/[C@@H](O)C1)O2 |  |  | Not Active | Not Active |  |
| C=C1CCC[C@@H]2CC=C[C@@H](C/C=C\C(=O)O[C@H]([C@@H](O)/C=C/C3CCCCC3)C[C@@H]3O[C@H]3[C@@H](O)C1)O2 | 9000 | 8300 |  |  |  |
| C=C1CCC[C@@H]2CC=C[C@@H](C/C=C\C(=O)O[C@H](CO)C/C=C/[C@@H](O)C1)O2 |  |  | Not Active | Not Active |  |
| C=C1CCC[C@@H]2CC=C[C@@H](C/C=C\C(=O)O[C@H]([C@@H](O)/C=C/[C@@H]3CC(C)=CCO3)C/C=C/[C@@H](O)C1)O2 | 430 | 1100 |  |  |  |
| C=C1CCC[C@@H]2CC=C[C@@H](C/C=C\C(=O)O[C@H]([C@@H](O)/C=C/c3csc(C)n3)C/C=C/[C@@H](O)C1)O2 |  |  | Not Active | Not Active |  |
| C=C/C=C\[C@H](C)[C@H](OC(N)=O)[C@@H](C)[C@H](O)[C@@H](C)C/C(C)=C\[C@H](C)[C@@H](O)[C@@H](C)/C=C\[C@@H](O)C[C@@H]1OC(=O)[C@H](C)[C@@H](O)[C@H]1C [DISERMOLIDE] |  | 100 |  |  | 10 |
| C=C1C[C@H](C)C[C@@H]2CC=C[C@@H](C/C=C\C(=O)O[C@H]([C@@H](O)/C=C/[C@@H]3CC(C)=CCO3)C[C@@H]3O[C@H]3[C@@H](O)C1)O2 [FIJIANOLIDE B] | 3.4 | 7.5 |  |  |  |
| CC(=O)O[C@H]1C(=O)[C@@]2(C)[C@H]([C@H](OC(=O)c3ccccc3)[C@]3(O)C[C@H](OC(=O)[C@H](O)[C@@H](NC(=O)c4ccccc4)c4ccccc4)C(C)=C1C3(C)C)[C@]1(OC(C)=O)CO[C@@H]1C[C@@H]2O [PACLITAXEL] |  | 1500 |  |  | 1.1 |

Reference: ChEMBL document CHEMBL1144374, “Design, synthesis and biological evaluation of novel, simplified analogues of laulimalide: modification of the side chain” (Bioorg Med Chem Lett, 2005)
